Experimental data published in ChEMBL document CHEMBL2151030, “Improving the solubility of a new class of antiinflammatory pharmacodynamic hybrids, that release nitric oxide and inhibit cycloxygenase-2 isoenzyme” (Eur J Med Chem, 2012).
Values after ≈ are worked out from the molar mass of the structure shown.

Tests used:
[1] = Solubility of the compound in simulated gastric fluid without pepsin at pH 1.5 by HPLC analysis; type: physicochemical
Method in brief: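 Compound from 20 mM DMSO stock diluted 1:100 into 0.05 M simulated gastric fluid without pepsin (pH 1.5 with HCl), duplicate wells on a solubility filter plate, shaken 90 min at 300 rpm. Seven-point calibration standards from 1 to 200 μM.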

Rattus norvegicus [2] = test: Antiinflammatory activity in rat assessed as reduction of carrageenan-induced paw pressure at 20 mg/kg, po after 60 mins post carrageenan-challenge; type: functional; set-up: scale not given: the % may be the effect or the level left
Method in brief: (§1)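 Rats (Sprague-Dawley or Wistar, 150-200 g) received intraplantar carrageenan 4 h before testing, then oral compound or CMC vehicle. Paw-pressure threshold read before treatment and at 15, 30, 45 and 60 min after treatment, compared with saline and carrageenan controls.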

Mus musculus [3] = test: Analgesic activity in Swiss albino mouse assessed as reduction of acetic acid-induced writhing at 5.5 nmol/kg, po after 5 mins; type: functional; set-up: scale not given: the % may be the effect or the level left
Method in brief: (§2)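 Male Swiss albino mice (23-25 g), standard diet and water ad libitum, 23 ± 1 °C, 12 h light/dark cycle. Test compound given orally; 0.6% acetic acid (10 mL/kg) injected ip. Stretching movements counted for 10 min, beginning 5 min after administration.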

Mus musculus [4] = test: Analgesic activity in Swiss albino mouse assessed as reduction of acetic acid-induced writhing at 73.6 nmol/kg, po after 5 mins; type: functional; set-up: scale not given: the % may be the effect or the level left; method in brief: as §2
[5] = molecular target: T1, Prostaglandin G/H synthase 1 (Mus musculus) (UniProt P22437); test: Inhibition of COX1-mediated PGE2 production in mouse J774 cells at 10 uM preincubated for 15 mins measured after 30 mins by radioimmunoassay relative to control; type: cell-based
T1 sequence (whole entry): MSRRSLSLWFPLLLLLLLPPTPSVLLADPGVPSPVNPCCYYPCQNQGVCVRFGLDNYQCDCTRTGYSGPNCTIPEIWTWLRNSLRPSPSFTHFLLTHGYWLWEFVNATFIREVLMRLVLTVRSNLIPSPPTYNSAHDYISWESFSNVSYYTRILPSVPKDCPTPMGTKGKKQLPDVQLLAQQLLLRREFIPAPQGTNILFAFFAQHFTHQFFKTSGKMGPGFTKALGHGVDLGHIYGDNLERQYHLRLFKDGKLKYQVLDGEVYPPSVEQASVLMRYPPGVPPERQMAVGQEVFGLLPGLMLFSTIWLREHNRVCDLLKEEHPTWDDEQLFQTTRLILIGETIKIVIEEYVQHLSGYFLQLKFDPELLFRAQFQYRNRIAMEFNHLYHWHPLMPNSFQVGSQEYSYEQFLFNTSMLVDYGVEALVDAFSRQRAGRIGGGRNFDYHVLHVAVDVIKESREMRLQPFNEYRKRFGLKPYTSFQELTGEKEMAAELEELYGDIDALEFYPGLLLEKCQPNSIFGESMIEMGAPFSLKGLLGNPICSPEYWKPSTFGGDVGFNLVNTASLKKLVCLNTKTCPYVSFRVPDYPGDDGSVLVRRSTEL
Method in brief: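 Murine J774 macrophages in DMEM with 10% FBS, glutamine, HEPES, pyruvate and antibiotics, adhered 2 h at 37 °C in 5% CO2. Medium was refreshed, cells were pretreated with compound for 15 min, then given 15 μM arachidonic acid for 30 min at 37 °C. PGE2 in supernatant was measured by RIA as % inhibition versus control, triplicate wells, mean of three experiments.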

Rattus norvegicus [6] = test: Antiinflammatory activity in rat assessed as reduction of carrageenan-induced oedema in right hind paw at 40 mg/kg, po after 4 hrs post carrageenan-challenge; type: functional; set-up: scale not given: the % may be the effect or the level left
Method in brief: (§3)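 Sprague-Dawley or Wistar rats (150-200 g). Carrageenan injected intraplantar; oral treatment with test compound or CMC vehicle. Right hind paw volume measured 4 h after carrageenan and compared with saline- and carrageenan-treated controls.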

[7] = Solubility of the compound in PBS buffer at pH 7.4 by HPLC analysis; type: physicochemical
Method in brief: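 20 mM DMSO stocks diluted 1:100 into 0.01 M PBS pH 7.4 in duplicate wells of a solubility filter plate, shaken 90 min at 300 rpm. Seven-point calibration standards from 1 to 200 μM.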

J774 = test: Selectivity index, ratio of IC50 for COX1-mediated PGE2 production to IC50 for COX2-mediated PGE2 production in mouse J774 cells; type: cell-based
Method in brief: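 Ratio of the COX-1 IC50 to the COX-2 IC50, both from PGE2 RIA in J774 cells. For COX-1, cells were given compound for 15 min, then 15 μM arachidonic acid for 30 min; lower concentrations (0.01–1 μM) were tested when warranted. For COX-2, cells were given LPS 10 µg/mL for 24 h with compound at 0.01–10 μM. IC50 came from a sigmoidal variable-slope fit.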

Mus musculus [8] = test: Analgesic activity in Swiss albino mouse assessed as reduction of acetic acid-induced writhing at 36.8 nmol/kg, po after 5 mins; type: functional; set-up: scale not given: the % may be the effect or the level left; method in brief: as §2
Mus musculus [9] = test: Analgesic activity in Swiss albino mouse assessed as reduction of acetic acid-induced writhing at 18.4 nmol/kg, po after 5 mins; type: functional; set-up: scale not given: the % may be the effect or the level left; method in brief: as §2
Rattus norvegicus [10] = test: Antiinflammatory activity in rat assessed as reduction of carrageenan-induced paw pressure at 20 mg/kg, po after 15 mins post carrageenan-challenge; type: functional; set-up: scale not given: the % may be the effect or the level left; method in brief: as §1
Rattus norvegicus [11] = test: Antiinflammatory activity in rat assessed as reduction of carrageenan-induced paw pressure at 40 mg/kg, po after 45 mins post carrageenan-challenge; type: functional; set-up: scale not given: the % may be the effect or the level left; method in brief: as §1
Aorta = test: Vasorelaxant activity in Wistar rat endothelium-denuded thoracic aortic ring assessed as inhibition of KCl-induced contractile tone in presence of guanylate cyclase inhibitor ODQ; type: functional, tissue-based
Method in brief: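 Male normotensive Wistar rats (250–350 g); thoracic aortic rings, endothelium removed by rubbing, removal confirmed by <10% relaxation to ACh (10 µM) in KCl (30 mM)-contracted rings. ODQ 1 µM incubated after confirmation; rings contracted with KCl 30 mM, then 3-fold increasing compound concentrations (1 nM–10 µM). Isometric tension; pIC50 from half reduction of KCl tone; mean ± SE, 6–10 experiments.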

Rattus norvegicus [12] = test: Antiinflammatory activity in rat assessed as reduction of carrageenan-induced paw pressure at 20 mg/kg, po after 30 mins post carrageenan-challenge; type: functional; set-up: scale not given: the % may be the effect or the level left; method in brief: as §1
Rattus norvegicus [13] = test: Antiinflammatory activity in rat assessed as reduction of carrageenan-induced paw pressure at 40 mg/kg, po after 30 mins post carrageenan-challenge; type: functional; set-up: scale not given: the % may be the effect or the level left; method in brief: as §1
[14] = molecular target: T2, Prostaglandin G/H synthase 2 (Mus musculus) (UniProt Q05769); test: Inhibition of COX2-mediated PGE2 production in LPS-induced mouse J774 cells by radioimmunoassay relative to control; type: cell-based; set-up: concentration or dose not given beside the values; conditions: concentration not given here
T2 sequence (whole entry): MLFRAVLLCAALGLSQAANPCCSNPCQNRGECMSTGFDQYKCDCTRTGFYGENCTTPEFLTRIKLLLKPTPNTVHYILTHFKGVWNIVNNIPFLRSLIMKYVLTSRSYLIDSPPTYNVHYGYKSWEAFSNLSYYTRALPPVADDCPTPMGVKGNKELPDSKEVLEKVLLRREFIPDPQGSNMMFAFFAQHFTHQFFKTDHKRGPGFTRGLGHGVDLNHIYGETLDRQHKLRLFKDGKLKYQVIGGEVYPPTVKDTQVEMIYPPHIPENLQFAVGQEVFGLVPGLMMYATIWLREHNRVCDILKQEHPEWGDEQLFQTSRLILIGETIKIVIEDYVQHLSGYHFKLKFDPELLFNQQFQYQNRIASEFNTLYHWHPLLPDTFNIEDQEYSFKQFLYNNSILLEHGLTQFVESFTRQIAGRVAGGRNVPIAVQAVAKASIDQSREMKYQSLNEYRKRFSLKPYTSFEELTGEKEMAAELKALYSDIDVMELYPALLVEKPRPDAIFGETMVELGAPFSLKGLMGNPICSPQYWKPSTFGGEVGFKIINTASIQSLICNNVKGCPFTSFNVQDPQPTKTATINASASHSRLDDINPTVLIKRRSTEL
Method in brief: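 J774 cells, cultured as for the COX-1 assay, were stimulated 24 h with E. coli LPS (10 µg/mL) to induce COX-2, with or without compound at 0.01–10 μM. Supernatant PGE2 was measured by RIA as % inhibition versus control, triplicate wells, mean of three experiments. IC50 came from a sigmoidal variable-slope dose-response fit.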

[15] = molecular target: T3, Prostaglandin G/H synthase 1 (Mus musculus, UniProt P22437); test: Inhibition of COX1-mediated PGE2 production in mouse J774 cells preincubated for 15 mins measured after 30 mins by radioimmunoassay; type: cell-based
T3 sequence (P22437 whole entry): T1 sequence (whole entry)
Method in brief: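 Murine J774 macrophages in DMEM/10% FBS, adhered 2 h at 37 °C. […] Supernatant PGE2 measured by RIA. Triplicate wells, mean of three experiments; IC50 by sigmoidal variable-slope fit.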

Rattus norvegicus [16] = test: Antiinflammatory activity in rat assessed as reduction of carrageenan-induced oedema in right hind paw at 20 mg/kg, po after 4 hrs post carrageenan-challenge; type: functional; set-up: scale not given: the % may be the effect or the level left; method in brief: as §3
Rattus norvegicus [17] = test: Antiinflammatory activity in rat assessed as reduction of carrageenan-induced paw pressure at 40 mg/kg, po after 15 mins post carrageenan-challenge; type: functional; set-up: scale not given: the % may be the effect or the level left; method in brief: as §1
Rattus norvegicus [18] = test: Antiinflammatory activity in rat assessed as reduction of carrageenan-induced paw pressure at 20 mg/kg, po after 45 mins post carrageenan-challenge; type: functional; set-up: scale not given: the % may be the effect or the level left; method in brief: as §1
Rattus norvegicus [19] = test: Antiinflammatory activity in rat assessed as reduction of carrageenan-induced paw pressure at 40 mg/kg, po after 60 mins post carrageenan-challenge; type: functional; set-up: scale not given: the % may be the effect or the level left; method in brief: as §1
Liver = test: Induction of nitrite/nitrate production in Wistar rat liver homogenates at 1 mM; type: functional, tissue-based; conditions: TDE = time-dependent effect
Method in brief: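 Liver from male Wistar rats (250–350 g), perfused with cold buffer (pH 7.4), homogenized 1:5 w/v. Homogenate in K2HPO4/EDTA buffer pH 7.4 with 1 mM glutathione, NADH and NADPH at 37 °C; compound added from DMSO at 1 mM final. Aliquots at 5-120 min into H2SO4/KI; quantified against sodium nitrite calibration.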

Mus musculus [20] = test: Analgesic activity in Swiss albino mouse assessed as reduction of acetic acid-induced writhing at 21 nmol/kg, po after 5 mins; type: functional; set-up: scale not given: the % may be the effect or the level left; method in brief: as §2
Mus musculus [21] = test: Analgesic activity in Swiss albino mouse assessed as reduction of acetic acid-induced writhing at 42 nmol/kg, po after 5 mins; type: functional; set-up: scale not given: the % may be the effect or the level left; method in brief: as §2

Row | solubility [1] [µM] | solubility [7] [µM] | SMILES | Activity (Rattus norvegicus [2]) [%] | Activity (Rattus norvegicus [6]) [%] | Activity (Rattus norvegicus [10]) [%] | Activity (Rattus norvegicus [11]) [%] | Activity (Rattus norvegicus [12]) [%] | Activity (Rattus norvegicus [13]) [%] | Activity (Rattus norvegicus [16]) [%] | Activity (Rattus norvegicus [17]) [%] | Activity (Rattus norvegicus [18]) [%] | Activity (Rattus norvegicus [19]) [%] | also measured
1 | > 200 | 80 (≈ 40.4 µg/mL) | Cc1c(C(N)C(=O)OCCCO[N+](=O)[O-])cc(-c2ccc(S(C)(=O)=O)cc2)n1-c1ccc(F)cc1 (stereo unspecified) | 15 | 45 | 25 | 53 | 44 | 70 | 15 | 40 | 27 | 16 | Activity (Mus musculus [3]): 19%; Activity (Mus musculus [4]): 59.6%; inhibition [5]: 0%; Ratio IC50 (J774): > 12.2; Activity (Mus musculus [8]): 46.1%; Activity (Mus musculus [9]): 36.2%; IC50 (Aorta): 2190 nM; inhibition [14]: 95%; IC50 [15]: > 10000 nM
2 | < 1 | 1.6 (≈ 0.762 µg/mL) | Cc1c(CC(=O)OCCO[N+](=O)[O-])cc(-c2ccc(S(C)(=O)=O)cc2)n1-c1cccc(F)c1 | 10 | 40 | 18 | 60 | 35 | 80 | 17 | 50 | 29 | 23 | Activity (Liver): tde; Activity (Mus musculus [20]): 30.8%; Activity (Mus musculus [21]): 48.8%
